For assay [1], the target named is Mitogen-activated protein kinase 8 (Homo sapiens) (UniProt P45983). Kind of assay: Binding affinity to human JNK1 at 1 uM after 1 hr by KINOMEscan assay.
The target of assay [2] is T1, Phosphatidylinositol 4,5-bisphosphate 3-kinase catalytic subunit alpha isoform (Homo sapiens, UniProt P42336). Kind of assay: Binding affinity to human PI3Kalpha equilibrate for 6 hrs by scan-kinetic platform assay. In a few lines:
(§1)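 scanKINETIC format on PI3Kα and PI3Kγ. […] Arm C: equilibrated 1 h. Arm B: equilibrated 1 h, diluted 30-fold, then re-equilibrated. Arm D: diluted immediately, then equilibrated. Kd compared with and without the dilution step to judge reversibility.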

The target in assay [3] is Phosphatidylinositol 4,5-bisphosphate 3-kinase catalytic subunit beta isoform (Homo sapiens, UniProt P42338). As to the kind of experiment: Binding affinity to human PI3Kbeta after 1 hr by KINOMEscan assay.
The target of assay [4] is T1, Phosphatidylinositol 4,5-bisphosphate 3-kinase catalytic subunit alpha isoform. Kind of assay: Binding affinity to human PI3Kalpha equilibrate for 1 hr by scan-kinetic platform assay. In a few lines:
as §1

For assay [5], the target named is T2, PI3-kinase p110-alpha/p85-alpha (Homo sapiens) (UniProt P27986+P42336). As to the kind of experiment: Binding affinity to PI3Kalpha/p85alpha (unknown origin) assessed as covalent modification at Lys802 residue at 4 uM measured for 3/300 secs by hydrogen-deuterium exchange mass spectrometry. The assay is classed as protein-complex assay. In a few lines: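 PI3Kα (p110α/p85α) preincubated 30 min at 2 μM with 4 μM inhibitor or DMSO (5% final). Diluted to 0.4 μM in 50 μL for deuterium exchange at 3 s on ice and 300 s at 20 °C. Quenched with ice-cold 2 M guanidine-HCl/3% formic acid, then UPLC-TOF-MS. Peptide changes >5% and >0.4 Da with paired t-test p<0.01 taken as significant.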

The target in assay [6] is T3, Phosphatidylinositol 4,5-bisphosphate 3-kinase catalytic subunit gamma isoform (Homo sapiens, UniProt P48736). As to the kind of experiment: Binding affinity to human PI3Kgamma equilibrate for 1 hr by scan-kinetic platform assay. In outline: as §1
In assay [7] the target is Mitogen-activated protein kinase 9 (Homo sapiens) (UniProt P45984). Kind of assay: Binding affinity to human JNK2 at 1 uM after 1 hr by KINOMEscan assay.
The target in assay [8] is Tyrosine-protein kinase Lck (Homo sapiens, UniProt P06239). Kind of assay: Binding affinity to human LCK after 1 hr by KINOMEscan assay.
In assay [9] the target is T4, Serine/threonine-protein kinase PLK4 (Homo sapiens) (UniProt O00444).
T4 sequence (whole entry): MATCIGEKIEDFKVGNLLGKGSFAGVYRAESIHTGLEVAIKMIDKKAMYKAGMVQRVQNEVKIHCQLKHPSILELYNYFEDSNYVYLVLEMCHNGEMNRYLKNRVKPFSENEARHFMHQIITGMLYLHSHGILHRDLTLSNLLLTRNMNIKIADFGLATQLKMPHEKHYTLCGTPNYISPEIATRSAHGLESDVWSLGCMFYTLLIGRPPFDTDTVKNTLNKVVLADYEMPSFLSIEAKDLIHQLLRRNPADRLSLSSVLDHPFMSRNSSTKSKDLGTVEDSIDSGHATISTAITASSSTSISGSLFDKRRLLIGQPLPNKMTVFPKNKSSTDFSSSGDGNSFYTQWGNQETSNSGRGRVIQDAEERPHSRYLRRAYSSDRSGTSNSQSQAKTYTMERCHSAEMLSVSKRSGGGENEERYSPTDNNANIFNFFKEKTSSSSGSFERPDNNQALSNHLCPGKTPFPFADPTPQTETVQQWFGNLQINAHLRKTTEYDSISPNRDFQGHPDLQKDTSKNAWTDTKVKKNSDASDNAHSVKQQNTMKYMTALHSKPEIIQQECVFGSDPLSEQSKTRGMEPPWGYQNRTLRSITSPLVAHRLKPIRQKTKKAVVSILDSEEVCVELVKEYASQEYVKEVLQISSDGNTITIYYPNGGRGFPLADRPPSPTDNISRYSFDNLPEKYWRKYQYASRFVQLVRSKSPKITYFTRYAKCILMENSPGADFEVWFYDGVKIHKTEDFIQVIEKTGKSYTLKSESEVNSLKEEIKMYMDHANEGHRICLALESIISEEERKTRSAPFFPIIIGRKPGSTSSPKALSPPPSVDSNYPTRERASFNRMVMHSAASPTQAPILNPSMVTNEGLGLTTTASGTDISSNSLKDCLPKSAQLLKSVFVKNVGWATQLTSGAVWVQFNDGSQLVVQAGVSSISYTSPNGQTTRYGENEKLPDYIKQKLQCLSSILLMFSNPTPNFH
As to the kind of experiment: Binding affinity to human PLK4 at 1 uM after 1 hr by KINOMEscan assay.

Assay [10] deals with T1, Phosphatidylinositol 4,5-bisphosphate 3-kinase catalytic subunit alpha isoform. As to the kind of experiment: Binding affinity to human PI3Kalpha after 1 hr by KINOMEscan assay.
The target in assay [11] is T3, Phosphatidylinositol 4,5-bisphosphate 3-kinase catalytic subunit gamma isoform. Kind of assay: Binding affinity to human PI3Kgamma after 1 hr by KINOMEscan assay.
The target of assay [12] is Epidermal growth factor receptor (Homo sapiens) (UniProt P00533). Kind of assay: Inhibition of EGFR in human HeLa cells assessed as reduction in EGF-stimulated EGFR phosphorylation at 0.3 to 100 nM preincubated for 10 mins followed by EGF stimulation measured after 5 mins by Western blot analysis. The assay is classed as cell-based. In a few lines: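 HeLa cells were serum-starved overnight, pretreated with compound for 10 min, then stimulated with 10 ng mL-1 EGF for 5 min. Lysis was in boiling SDS sample buffer, with protein quantified at 660 nm. Equal protein was resolved by SDS-PAGE and Western blotted for pEGFR Tyr1068, pAKT Ser473/Thr308, and pERK1/2 Thr202/Tyr204 with total proteins and GAPDH, detected by ECL.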
For orientation: Immunoblotting shows a protein as a band on a membrane.

For assay [13], the target named is Aurora kinase B (Homo sapiens) (UniProt Q96GD4). As to the kind of experiment: Binding affinity to human AURKB at 1 uM after 1 hr by KINOMEscan assay. In a few lines: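 KINOMEscan competition binding profiling across 97 kinases. Affinity expressed as percent of control.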
Assay [14] concerns the target Mitogen-activated protein kinase 10 (Homo sapiens) (UniProt P53779). As to the kind of experiment: Binding affinity to human JNK3 at 1 uM after 1 hr by KINOMEscan assay.
The test system of assay [15] is Panel NCI-60 (60 carcinoma cell lines). Kind of assay: Growth inhibition of human NCI60 cells after 48 hrs by sulforhodamine B assay. The assay is classed as functional. In a few lines: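 NCI 60-cell line panel (leukemia, NSCLC, colon, CNS, melanoma, ovarian, renal, prostate, breast). 5-point dose-response curves with top concentration 50 µM. GI50, TGI and LC50 were calculated from the curves.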
In general terms: Sulforhodamine B stains cellular protein and so reports cell mass.

For assay [16], the target named is T3, Phosphatidylinositol 4,5-bisphosphate 3-kinase catalytic subunit gamma isoform. As to the kind of experiment: Binding affinity to human PI3Kgamma equilibrate for 6 hrs by scan-kinetic platform assay. In a few lines:
as §1

Assay [17] deals with T2, PI3-kinase p110-alpha/p85-alpha (Homo sapiens). Kind of assay: Binding affinity to PI3Kalpha/p85alpha (unknown origin) assessed as covalent modification at Lys802 residue at 4 uM after 2 mins by tandem MS/MS method. The assay is classed as protein-complex assay. In outline:
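Recombinant PI3Kα (p110α/p85α) at 2 μM mixed with 4 μM inhibitor in 10 mM HEPES pH 7.5, 100 mM NaCl, 5% DMSO. Timepoints quenched by unfolding in ice-cold 2 M guanidine-HCl/3% formic acid, snap-frozen in liquid N2, stored at −80 °C. Analysed by LC-MS/MS; mass shift of the modified peptide read out.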

Assay [18] has as its target Serine/threonine-protein kinase mTOR (Homo sapiens, UniProt P42345). As to the kind of experiment: Binding affinity to human mTOR after 1 hr by KINOMEscan assay.

We go through one compound from ChEMBL document CHEMBL4266033, “Neolymphostin A Is a Covalent Phosphoinositide 3-Kinase (PI3K)/Mammalian Target of Rapamycin (mTOR) Dual Inhibitor That Employs an Unusual Electrophilic Vinylogous Ester” (J Med Chem, 2018).

Active and inactive are the calls of the source. The calls are words filed in the database; no cut-off is given here.

The term Kd denotes the concentration at which binding is half-saturated. Lower therefore signals tighter binding. As usually defined, the GI50 is the concentration giving 50% growth inhibition. Lower therefore signals greater sensitivity of the cells.

T1 sequence (P42336 whole entry, canonical isoform): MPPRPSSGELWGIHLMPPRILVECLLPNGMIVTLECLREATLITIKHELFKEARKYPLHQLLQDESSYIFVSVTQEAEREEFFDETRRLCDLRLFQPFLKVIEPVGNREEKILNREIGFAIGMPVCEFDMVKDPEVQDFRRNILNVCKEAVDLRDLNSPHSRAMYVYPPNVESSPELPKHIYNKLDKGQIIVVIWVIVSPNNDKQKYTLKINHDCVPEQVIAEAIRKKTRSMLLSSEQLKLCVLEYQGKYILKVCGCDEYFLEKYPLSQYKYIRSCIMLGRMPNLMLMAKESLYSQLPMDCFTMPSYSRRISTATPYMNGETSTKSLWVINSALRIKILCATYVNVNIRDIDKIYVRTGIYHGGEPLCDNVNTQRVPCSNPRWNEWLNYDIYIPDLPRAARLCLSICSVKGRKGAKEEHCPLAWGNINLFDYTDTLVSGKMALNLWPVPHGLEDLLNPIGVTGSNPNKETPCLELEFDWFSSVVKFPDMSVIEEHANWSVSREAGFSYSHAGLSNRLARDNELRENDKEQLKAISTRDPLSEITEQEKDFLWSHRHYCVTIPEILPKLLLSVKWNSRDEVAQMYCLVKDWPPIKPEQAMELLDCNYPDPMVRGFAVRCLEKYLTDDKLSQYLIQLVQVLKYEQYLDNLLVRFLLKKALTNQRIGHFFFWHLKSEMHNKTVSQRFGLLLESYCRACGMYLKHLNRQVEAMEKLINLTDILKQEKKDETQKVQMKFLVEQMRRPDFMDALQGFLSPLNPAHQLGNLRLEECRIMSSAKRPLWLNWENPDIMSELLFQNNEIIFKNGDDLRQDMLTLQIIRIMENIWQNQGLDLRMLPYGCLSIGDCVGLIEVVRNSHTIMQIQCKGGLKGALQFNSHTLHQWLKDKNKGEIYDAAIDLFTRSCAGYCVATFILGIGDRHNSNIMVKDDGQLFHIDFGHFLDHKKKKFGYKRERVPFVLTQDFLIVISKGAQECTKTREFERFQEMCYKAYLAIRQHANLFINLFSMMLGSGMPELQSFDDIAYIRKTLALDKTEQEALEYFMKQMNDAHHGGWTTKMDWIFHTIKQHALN
T3 sequence (P48736 whole entry, canonical isoform): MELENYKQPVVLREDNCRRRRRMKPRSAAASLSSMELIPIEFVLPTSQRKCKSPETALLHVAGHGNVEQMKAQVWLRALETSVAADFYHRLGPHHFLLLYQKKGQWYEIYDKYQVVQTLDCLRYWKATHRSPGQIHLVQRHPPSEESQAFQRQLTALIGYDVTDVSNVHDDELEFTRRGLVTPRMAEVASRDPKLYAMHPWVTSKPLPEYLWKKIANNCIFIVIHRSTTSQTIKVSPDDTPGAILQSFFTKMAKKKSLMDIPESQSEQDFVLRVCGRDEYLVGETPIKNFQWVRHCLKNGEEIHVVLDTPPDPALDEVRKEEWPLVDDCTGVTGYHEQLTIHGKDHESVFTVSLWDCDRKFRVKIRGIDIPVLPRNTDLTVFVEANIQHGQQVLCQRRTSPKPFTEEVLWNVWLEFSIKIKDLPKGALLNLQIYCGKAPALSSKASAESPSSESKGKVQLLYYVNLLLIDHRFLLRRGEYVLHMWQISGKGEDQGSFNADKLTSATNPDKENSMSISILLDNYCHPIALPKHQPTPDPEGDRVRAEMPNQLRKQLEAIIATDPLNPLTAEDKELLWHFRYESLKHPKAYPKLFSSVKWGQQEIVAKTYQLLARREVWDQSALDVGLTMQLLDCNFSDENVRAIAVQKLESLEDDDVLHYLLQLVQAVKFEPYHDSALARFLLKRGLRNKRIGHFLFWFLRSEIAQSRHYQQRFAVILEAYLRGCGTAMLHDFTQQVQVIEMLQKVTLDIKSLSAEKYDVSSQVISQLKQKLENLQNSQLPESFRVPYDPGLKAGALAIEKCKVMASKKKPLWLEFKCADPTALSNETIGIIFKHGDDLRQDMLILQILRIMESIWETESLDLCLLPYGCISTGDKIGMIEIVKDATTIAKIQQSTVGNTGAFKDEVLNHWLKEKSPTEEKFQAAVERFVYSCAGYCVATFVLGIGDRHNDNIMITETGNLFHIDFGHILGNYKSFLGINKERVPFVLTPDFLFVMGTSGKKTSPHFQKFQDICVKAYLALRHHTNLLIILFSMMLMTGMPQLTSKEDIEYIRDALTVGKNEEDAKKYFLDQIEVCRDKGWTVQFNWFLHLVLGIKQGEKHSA
Sequence of Mitogen-activated protein kinase 8 (Homo sapiens) (P45983 whole entry, canonical isoform): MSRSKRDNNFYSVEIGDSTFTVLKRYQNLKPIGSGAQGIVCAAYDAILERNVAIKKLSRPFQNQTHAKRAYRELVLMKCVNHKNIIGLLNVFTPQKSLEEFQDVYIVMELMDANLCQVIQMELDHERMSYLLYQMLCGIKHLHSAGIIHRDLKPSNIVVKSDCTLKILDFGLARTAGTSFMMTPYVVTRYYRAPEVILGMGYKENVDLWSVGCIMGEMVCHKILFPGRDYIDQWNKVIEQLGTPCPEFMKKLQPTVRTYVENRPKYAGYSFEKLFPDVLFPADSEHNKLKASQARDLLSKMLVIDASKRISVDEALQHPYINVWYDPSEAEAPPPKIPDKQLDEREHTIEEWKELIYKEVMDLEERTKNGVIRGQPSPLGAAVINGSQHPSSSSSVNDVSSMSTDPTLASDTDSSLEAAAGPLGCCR
Sequence of Phosphatidylinositol 4,5-bisphosphate 3-kinase catalytic subunit beta isoform (P42338 whole entry, canonical isoform): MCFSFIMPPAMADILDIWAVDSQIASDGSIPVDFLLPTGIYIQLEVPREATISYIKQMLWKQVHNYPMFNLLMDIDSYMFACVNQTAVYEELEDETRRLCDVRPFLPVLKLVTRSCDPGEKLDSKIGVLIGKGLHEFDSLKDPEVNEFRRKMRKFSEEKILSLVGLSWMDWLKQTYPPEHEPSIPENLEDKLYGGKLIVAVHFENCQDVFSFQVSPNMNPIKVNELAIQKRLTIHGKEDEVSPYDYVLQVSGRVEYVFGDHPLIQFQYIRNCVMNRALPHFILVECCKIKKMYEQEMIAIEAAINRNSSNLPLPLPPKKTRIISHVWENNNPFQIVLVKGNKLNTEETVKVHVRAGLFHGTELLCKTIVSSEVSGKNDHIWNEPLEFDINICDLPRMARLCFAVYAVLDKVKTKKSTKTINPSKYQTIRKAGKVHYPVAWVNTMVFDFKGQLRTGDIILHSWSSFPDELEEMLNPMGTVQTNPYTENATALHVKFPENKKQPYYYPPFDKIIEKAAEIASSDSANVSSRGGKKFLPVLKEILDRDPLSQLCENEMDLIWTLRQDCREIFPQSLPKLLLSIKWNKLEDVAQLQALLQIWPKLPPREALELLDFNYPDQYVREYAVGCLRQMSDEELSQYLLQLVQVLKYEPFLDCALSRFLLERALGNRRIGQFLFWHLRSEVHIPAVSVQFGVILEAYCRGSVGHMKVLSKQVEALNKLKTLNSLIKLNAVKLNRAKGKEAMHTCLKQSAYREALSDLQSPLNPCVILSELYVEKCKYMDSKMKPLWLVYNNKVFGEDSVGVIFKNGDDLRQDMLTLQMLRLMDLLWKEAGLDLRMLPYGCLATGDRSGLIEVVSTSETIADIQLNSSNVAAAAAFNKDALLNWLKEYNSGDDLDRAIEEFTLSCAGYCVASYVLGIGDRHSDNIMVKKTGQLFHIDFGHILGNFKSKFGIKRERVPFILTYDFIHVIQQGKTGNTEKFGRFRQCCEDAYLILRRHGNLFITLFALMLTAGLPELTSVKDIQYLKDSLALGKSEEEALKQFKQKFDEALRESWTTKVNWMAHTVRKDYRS
Sequence of Aurora kinase B (Homo sapiens) (Q96GD4 whole entry): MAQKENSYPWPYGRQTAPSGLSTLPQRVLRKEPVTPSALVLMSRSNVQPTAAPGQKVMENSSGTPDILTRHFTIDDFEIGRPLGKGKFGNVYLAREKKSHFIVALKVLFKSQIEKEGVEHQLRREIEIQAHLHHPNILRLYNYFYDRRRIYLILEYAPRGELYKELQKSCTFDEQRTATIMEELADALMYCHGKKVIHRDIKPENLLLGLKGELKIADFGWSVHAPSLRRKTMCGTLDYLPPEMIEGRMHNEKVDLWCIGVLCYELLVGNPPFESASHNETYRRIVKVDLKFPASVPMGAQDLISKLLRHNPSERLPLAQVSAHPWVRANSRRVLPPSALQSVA
Sequence of Mitogen-activated protein kinase 10 (Homo sapiens) (P53779 whole entry): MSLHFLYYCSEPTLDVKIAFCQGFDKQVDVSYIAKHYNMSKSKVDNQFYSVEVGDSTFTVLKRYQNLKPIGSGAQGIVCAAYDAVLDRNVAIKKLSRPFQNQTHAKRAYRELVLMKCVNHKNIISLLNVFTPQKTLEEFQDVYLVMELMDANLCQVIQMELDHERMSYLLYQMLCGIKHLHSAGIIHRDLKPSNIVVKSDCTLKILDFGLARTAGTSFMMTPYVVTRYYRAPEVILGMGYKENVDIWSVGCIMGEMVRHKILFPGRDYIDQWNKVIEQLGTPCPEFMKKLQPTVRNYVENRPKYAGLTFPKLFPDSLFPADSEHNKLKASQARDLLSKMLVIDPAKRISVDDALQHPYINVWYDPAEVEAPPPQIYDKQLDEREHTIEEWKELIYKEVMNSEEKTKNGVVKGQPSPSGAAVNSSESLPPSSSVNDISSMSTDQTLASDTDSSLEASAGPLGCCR
Sequence of Tyrosine-protein kinase Lck (P06239 whole entry): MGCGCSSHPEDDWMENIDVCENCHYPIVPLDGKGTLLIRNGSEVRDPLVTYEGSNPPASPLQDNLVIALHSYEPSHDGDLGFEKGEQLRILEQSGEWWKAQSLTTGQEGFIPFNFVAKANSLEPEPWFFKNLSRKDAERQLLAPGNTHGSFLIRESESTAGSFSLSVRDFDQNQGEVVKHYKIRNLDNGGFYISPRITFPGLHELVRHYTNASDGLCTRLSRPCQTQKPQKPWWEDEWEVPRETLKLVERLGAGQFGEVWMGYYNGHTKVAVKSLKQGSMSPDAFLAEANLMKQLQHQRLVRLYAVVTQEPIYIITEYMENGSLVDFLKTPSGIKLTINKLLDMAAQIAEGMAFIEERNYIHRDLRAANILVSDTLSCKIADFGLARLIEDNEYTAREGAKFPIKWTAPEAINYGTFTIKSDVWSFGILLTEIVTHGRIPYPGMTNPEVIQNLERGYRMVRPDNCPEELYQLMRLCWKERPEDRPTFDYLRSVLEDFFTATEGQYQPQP

As for `CO/C=C/C(=O)c1cc2c3c(c(N)cc(NC(=O)C(C)C)c3n1)N=C2`, the result in assay [1], in assay [5], in assay [7], in [9], in [13] and in [14] was Active. For the same compound, the outcome in [17] was Active. Besides, the equilibrium dissociation constant (Kd) in [2] was 0.43 to 0.45 nM; in assay [3], 5.7 nM; in assay [4] it was 0.65 to 0.68 nM; in [6] it was 2 to 3.3 nM; in [8] it was 4600 nM; in [10] it was 0.88 nM. For the same compound, the Kd in [11] is 3.5 nM; in [16], 1.9 to 2 nM; in assay [18], 10 nM. For the same compound, the inhibition result in assay [12] is “inactive”. Moreover, the GI50 in assay [15] lay within 6 to 840 nM.
